A selection: hits, their analogues and other compounds. The true share with any hit is near 0.75%.
EBNA-1 inhibitor = blocks EBNA-1 binding to DNA; actives 0.34% (n = 300,000); EBNA-1 DNA binding, fluorescence polarization; inhibition, % at 14.8 µM; in the data active = inhibition above about 28%
ARFGAP1 inh = rat ARFGAP1 inhibition | Q62848 | Arfgap1-stimulated ARF1 GTP hydrolysis, GDP FP detection | inhibition, % at 16.5 µM | actives 0.26% (n = 360,000) | AID 651572;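 active = inhibition above a per-plate limit, mean inhibition of low control wells plus 3 SD, cut at about 25% in these data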;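 also: 0% = DMSO wells with enzyme and 100% = wells lacking Arfgap1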
Target sequence (Q62848 1-136 limits assumed): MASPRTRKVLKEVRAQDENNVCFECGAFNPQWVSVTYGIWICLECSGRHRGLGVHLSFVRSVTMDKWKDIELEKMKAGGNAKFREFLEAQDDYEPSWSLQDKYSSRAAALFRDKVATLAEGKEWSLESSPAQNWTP
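Replicates: Single well per compound | Assay system: Truncated rat Arfgap1 GAP domain | Control set: No-Arfgap1 wells (100%) versus DMSO full-reaction wells (0%) | Times: Enzyme reaction 120 min at 25 °C after 20 min preincubation | Reagent: Human ARF1(Δ1-17)-GTP substrate | Measured by: Tracer-displacement fluorescence polarization with EDTA stop, 620/688 nm | Measure: Percent inhibition of Arfgap1-stimulated GTP hydrolysis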
ASAP1 inh = ASAP1 ArfGAP inhibition | ASAP1-stimulated ARF1 GTP hydrolysis, GDP FP detection | inhibition, % at 16.5 µM | actives 0.19% (n = 360,000) | AID 624377 | Q9ULH1; in the data active = inhibition above about 25%;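 also: 0% = vehicle with enzyme and substrate and 100% = no enzyme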
ZTA counter = blocks Epstein-Barr virus ZTA, an EBNA-1 counter-screen; inhibition, % at 11 µM; ZTA-DNA binding, fluorescence polarization; actives 0.15% (n = 320,000); in the data active = inhibition above about 33%
Target sequence (P03206 whole entry, looked up): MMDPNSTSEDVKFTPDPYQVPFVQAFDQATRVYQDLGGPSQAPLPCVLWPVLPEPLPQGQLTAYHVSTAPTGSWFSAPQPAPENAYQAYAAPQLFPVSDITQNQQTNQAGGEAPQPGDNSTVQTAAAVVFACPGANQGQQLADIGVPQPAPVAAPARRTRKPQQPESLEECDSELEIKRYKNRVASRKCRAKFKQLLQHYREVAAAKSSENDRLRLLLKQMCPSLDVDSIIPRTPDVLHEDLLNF
ARFGAP1 inh conf = confirmation of rat ARFGAP1 inhibitors. shares compounds with ARFGAP1 inh. inhibition, % at 16.5 µM. actives 30% (n = 890). ARFGAP1-stimulated ARF1 GTP hydrolysis, GDP tracer FP. AID 651608;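 active = average inhibition over triplicates above the hit cutoff set in the earlier primary screen, cut at about 25% in these data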;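 also: 0% = Arfgap1 plus ARF1-GTP with DMSO and 100% = wells lacking Arfgap1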
An asterisk follows results filed as active.

For Cc1ccc(C(=O)Nc2ccc(S(=O)(=O)N3CCCC3)cc2)o1 the results were EBNA-1 inhibitor -2.4, ARFGAP1 inh 25.8*, ASAP1 inh -0.7, ZTA counter -1.9 and ARFGAP1 inh conf -0.6.
COc1ccc(CNC(=O)CCS(=O)(=O)c2ccc3c(c2)NC(=O)CS3)cc1 was read as EBNA-1 inhibitor -2.3, ARFGAP1 inh 25.1*, ASAP1 inh 1.1, ZTA counter 5.0 and ARFGAP1 inh conf -3.2.
O=c1[nH][nH]cc1C=Nc1ccc(Cl)cc1 was read as EBNA-1 inhibitor -0.2, ARFGAP1 inh 36.0*, ASAP1 inh -2.7, ZTA counter -21.7 and ARFGAP1 inh conf -6.2.
Screening CSc1ccc(C(=O)NCC2CCN(C(=O)C(=O)c3cc4ccccc4o3)CC2)cc1 returned ARFGAP1 inh 21.1 and ASAP1 inh 8.5.
COc1ccccc1NC(=O)COC(=O)c1cc(C)oc1C was read as ARFGAP1 inh 12.0 and ASAP1 inh -0.5.
Screening Cc1cc(C)c(S(=O)(=O)N(CC(=O)NCc2cccnc2)C2CCCCC2)c(C)c1 returned EBNA-1 inhibitor 1.2, ARFGAP1 inh 29.5*, ASAP1 inh -5.1, ZTA counter -1.7 and ARFGAP1 inh conf 4.3.
For CCN1CCCC1CNC(=O)c1ccc2c(c1)NC(=O)/C(=C\c1ccc(OC)c(OC)c1)S2 (configuration not stated) the results were EBNA-1 inhibitor -13.3, ARFGAP1 inh 38.9*, ASAP1 inh 23.8, ZTA counter -7.3 and ARFGAP1 inh conf 82.7*.
Cc1ccc(N(CC(=O)N/N=C/c2cc(C)n(-c3ccccc3)c2C)S(C)(=O)=O)c(C)c1 was read as EBNA-1 inhibitor -1.7, ARFGAP1 inh 2.9, ASAP1 inh -4.7 and ZTA counter -3.6.
COc1ccc2oc(C(=O)OCC(=O)N3CC(C)CC(C)C3)c(C)c2c1 (configuration not stated) was read as EBNA-1 inhibitor -3.8, ARFGAP1 inh 30.6*, ASAP1 inh 13.1, ZTA counter -8.7 and ARFGAP1 inh conf 38.9*.
For CCc1cc(C(=O)NNC(=O)CCl)sc1C the results were EBNA-1 inhibitor -2.1, ARFGAP1 inh 24.8*, ASAP1 inh -2.2, ZTA counter -8.4 and ARFGAP1 inh conf -4.5.
`COc1ccc(C(=O)/C=C/c2ccccc2)c(O)c1` gave EBNA-1 inhibitor -7.8, ARFGAP1 inh -6.7, ASAP1 inh 9.3 and ZTA counter -10.6.
For Cc1[nH]c2ccccc2c1CC(=O)Nc1ccc(Nc2ccncc2)cc1 the results were ARFGAP1 inh -5.2 and ASAP1 inh 8.7.
For OC(c1cccc(Cl)c1)c1nc(-c2csc3ccccc23)cs1 (configuration not stated) the results were ARFGAP1 inh 24.6*, ASAP1 inh 6.5 and ARFGAP1 inh conf 8.6.
C=CCN=C1NC(c2cccc(Cl)c2)C(C(=O)OC)=C(C)N1Cc1ccc(C(F)(F)F)cc1 (configuration not stated) was read as ARFGAP1 inh -5.1 and ASAP1 inh -3.4.
CC(C)(C)S(=O)(=O)N1C[C@@H]2CC(=O)C=C2[C@H]1CCO was read as ARFGAP1 inh 1.2 and ASAP1 inh 8.9.
For Cc1[nH]nc2c1C(c1cccc(C(F)(F)F)c1)N(Cc1ccccc1)C2=O (configuration not stated) the results were ARFGAP1 inh -4.1 and ASAP1 inh 0.5.
COc1cc2c3c(c1OC)C1(C=CC(=O)C=C1)CC3N(C(C)=O)CC2 (configuration not stated) was read as EBNA-1 inhibitor -0.7, ARFGAP1 inh 29.4*, ASAP1 inh -16.5, ZTA counter 0.8 and ARFGAP1 inh conf 7.5.
Screening CC1(C)OC(=O)C2=C(CC(CCc3ccccc3)OC2c2ccc(Cl)c(Cl)c2)O1 (configuration not stated) returned ARFGAP1 inh 9.6 and ASAP1 inh -5.9.
Screening O=C(CCN1C(=O)/C(=C/c2ccco2)SC1=S)Nc1ccc(C(=O)O)c(O)c1 returned EBNA-1 inhibitor -5.4, ARFGAP1 inh -18.2, ASAP1 inh 2.4 and ZTA counter 27.1.
Screening Cc1ccc(NC(=O)C(C)N=C2NS(=O)(=O)c3ccccc32)cc1F (configuration not stated) returned EBNA-1 inhibitor 3.8, ARFGAP1 inh 37.6*, ASAP1 inh 20.1, ZTA counter 1.2 and ARFGAP1 inh conf 4.4.
Cc1ccc(-c2cc(-c3ccccc3[N+](=O)[O-])[nH]n2)c(O)c1 was read as EBNA-1 inhibitor -7.2, ARFGAP1 inh 40.6*, ASAP1 inh 11.9, ZTA counter 6.1 and ARFGAP1 inh conf 6.9.

High-throughput results: PubChem, The Scripps Research Institute Molecular Screening Center
